# ChEMBL document CHEMBL3352269, “Discovery of 2-Pyridylpyrimidines as the First Orally Bioavailable GPR39 Agonists” (ACS Med Chem Lett, 2014)
# Calls of active or inactive are those of the source. The rule behind the calls is not given here.
# Key:
# [1] = biological target: T1, G-protein coupled receptor 39 (Homo sapiens, UniProt O43194); assay: Agonist activity at human GPR39 expressed in HEK293 cells by IP1 assay; format: functional, cell-based
# T1 sequence (O43194 whole entry): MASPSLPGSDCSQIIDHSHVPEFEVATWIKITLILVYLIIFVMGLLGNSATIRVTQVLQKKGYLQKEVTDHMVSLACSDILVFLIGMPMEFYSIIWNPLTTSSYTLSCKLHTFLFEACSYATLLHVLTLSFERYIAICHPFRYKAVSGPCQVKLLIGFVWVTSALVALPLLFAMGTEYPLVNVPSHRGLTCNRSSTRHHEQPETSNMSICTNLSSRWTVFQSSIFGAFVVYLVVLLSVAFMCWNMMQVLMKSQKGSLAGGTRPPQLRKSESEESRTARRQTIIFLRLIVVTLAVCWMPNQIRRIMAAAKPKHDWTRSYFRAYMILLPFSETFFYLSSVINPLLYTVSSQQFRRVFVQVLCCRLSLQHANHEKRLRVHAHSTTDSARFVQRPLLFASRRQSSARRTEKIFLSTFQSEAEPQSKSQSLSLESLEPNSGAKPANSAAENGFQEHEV
# In short: (§1)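 Gαq signalling read as inositol-1-phosphate (IP1) accumulation in HEK293 cells overexpressing human, mouse or rat GPR39. EC50 taken from an 11-point dose–response curve run in triplicate. Replicates range from 1 to 4, with standard deviation where available.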
# [2] = biological target: T2, G-protein coupled receptor 39 (Mus musculus, UniProt Q5U431); assay: Agonist activity at mouse GPR39 expressed in HEK293 cells by IP1 assay; format: functional, cell-based; in short: as §1
# T2 sequence (Q5U431 whole entry): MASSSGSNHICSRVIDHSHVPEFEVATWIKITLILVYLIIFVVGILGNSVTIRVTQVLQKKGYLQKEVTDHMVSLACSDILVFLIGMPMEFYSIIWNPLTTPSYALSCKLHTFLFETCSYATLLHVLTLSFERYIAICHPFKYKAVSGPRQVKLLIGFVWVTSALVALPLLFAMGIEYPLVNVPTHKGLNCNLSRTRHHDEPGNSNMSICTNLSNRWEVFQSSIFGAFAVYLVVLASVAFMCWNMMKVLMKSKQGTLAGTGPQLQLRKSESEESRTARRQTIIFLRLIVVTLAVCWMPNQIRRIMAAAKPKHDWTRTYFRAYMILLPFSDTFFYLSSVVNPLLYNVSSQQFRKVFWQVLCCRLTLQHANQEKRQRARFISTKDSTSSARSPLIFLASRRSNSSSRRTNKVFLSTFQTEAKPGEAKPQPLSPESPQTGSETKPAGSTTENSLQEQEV
# [3] = Hepatic clearance in rat liver microsomes; format: ADME
# In short: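 Predicted hepatic clearance calculated from intrinsic clearance in rat liver microsomes.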
# [4] = Protection against cytokine-induced cell death in rat INS-1E cells assessed as caspase 3/7 activity; format: functional, cell-based
# In short: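 Rat insulinoma INS-1E cells (beta-cell phenotype) were treated with cytokines to induce cell death. Caspase 3/7 activity was the read-out. Dose–response run in triplicate.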
# Mus musculus = assay: Increase in GLP1 level in C57BL/6 mouse at 30 mg/kg, po concurrently dosed with 3 mg/kg, po DPP4 inhibitor PKF275-055 followed by glucose challenge after 1 hr post drug dose; format: functional
# In short: (§2)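 Male C57BL/6 mice were dosed orally with compound together with a DPP-IV inhibitor. After 1 h they were challenged with oral glucose at 3 g/kg. Active GLP-1 and plasma exposure were measured 30 min later. One-way ANOVA with Dunnett's post-test against the vehicle group.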
# [5] = Induction of GLP1 secretion in mouse STC1 cells incubated for 2 hrs by fluorescent bead based ELISA method; format: functional, cell-based; conditions: STC-1, 2 h
# In short: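 Mouse enteroendocrine STC-1 cells, which express endogenous GPR39, were assayed for GLP-1 secretion over a dose–response run in triplicate. Maximal activity is expressed as fold increase in GLP-1 over the DMSO control.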
# Protein Gpr39 [6] = biological target: T3, Protein Gpr39 (Rattus norvegicus, UniProt A6QR73); assay: Agonist activity at rat GPR39 expressed in HEK293 cells by IP1 assay; format: functional, cell-based; in short: as §1
# T3 sequence (A6QR73 whole entry): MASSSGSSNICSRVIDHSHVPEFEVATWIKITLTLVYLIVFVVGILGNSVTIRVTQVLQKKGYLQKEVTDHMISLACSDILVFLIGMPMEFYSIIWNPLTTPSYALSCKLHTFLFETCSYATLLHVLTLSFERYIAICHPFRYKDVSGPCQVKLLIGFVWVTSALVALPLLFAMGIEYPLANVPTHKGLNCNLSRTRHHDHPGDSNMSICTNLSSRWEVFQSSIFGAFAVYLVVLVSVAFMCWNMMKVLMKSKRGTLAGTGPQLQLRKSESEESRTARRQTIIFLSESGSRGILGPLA
# [7] = biological target: T4, G-protein coupled receptor 39 (Homo sapiens) (UniProt O43194); assay: Agonist activity at human GPR39 expressed in HEK293 cells by cAMP assay relative to forskolin; format: functional, cell-based
# T4 sequence (whole entry): T1 sequence (O43194 whole entry)
# In short: (§3)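 cAMP accumulation (Gαs signalling) in HEK293 cells overexpressing human GPR39. Dose–response curve run in triplicate, 1–16 replicates. EC50 derived from the curve. Percent efficacy is expressed relative to the cAMP response to 25 μM forskolin.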
# [8] = biological target: T1, G-protein coupled receptor 39; assay: Agonist activity at human GPR39 expressed in HEK293 cells by cAMP assay; format: functional, cell-based; in short: as §3
# [9] = Permeability from apical to basolateral side in human Caco2 cells; format: ADME, cell-based; conditions: Caco-2, read-out: permeability
# [10] = Plasma concentration in C57BL/6 mouse at 30 mg/kg, po concurrently dosed with 3 mg/kg, po DPP4 inhibitor PKF275-055 followed by glucose challenge after 1 hr post drug dose; format: ADME, organism-based; in short: as §2
# [11] = Clearance in Sprague-Dawley rat at 1 mg/kg, iv administered as single dose; format: ADME, organism-based; parameters: dose 1 mg/kg, route intravenous; conditions: in vivo
# In short: (§4)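 Sprague–Dawley rats received a single iv dose of 1 mg/kg, with clearance measured, or an oral dose of 3 mg/kg, with bioavailability (F) measured.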
# [12] = Oral bioavailability in Sprague-Dawley rat at 3 mg/kg; format: ADME, organism-based; conditions: in vivo; in short: as §4
# [13] = biological target: T4, G-protein coupled receptor 39 (Homo sapiens); assay: Agonist activity at human GPR39 expressed in HEK293 cells in presence of sub-EC50 dose of zinc chloride by IP1 assay; format: functional, cell-based
# Protein Gpr39 [14] = biological target: T3, Protein Gpr39; assay: Agonist activity at rat GPR39 by IP1 assay; format: functional; in short: as §1
# [15] = biological target: T2, G-protein coupled receptor 39; assay: Agonist activity at mouse GPR39 by IP1 assay; format: functional; in short: as §1
# [16] = Aqueous solubility at pH 6.8; format: physicochemical
# [17] = biological target: T1, G-protein coupled receptor 39; assay: Agonist activity at human GPR39 by IP1 assay; format: functional; in short: as §1
EC50 [1],EC50 [2],CLhep predicted [3],Structure (SMILES),further results
5000 nM,1500 nM,–,CC(C)(C)CNc1nc(NCC2CC2)cc(-c2ccccn2)n1,–
3 nM,8 nM,33.6 mL/min/kg,CNc1nc(NCc2ccc(NS(C)(=O)=O)cc2)cc(-c2ccccn2)n1,EC50 [4]: 400 nM; fold change (FC) (Mus musculus): <2; EC50 [5]: 1300 nM; EC50 (Protein Gpr39 [6]): 3 nM; Efficacy [7]: 55%; EC50 [8]: 180 nM; Papp A→B [9]: 6.9 ×10⁻⁶ cm/s; concentration at 1 h [10]: 2000 nM
600 nM,22 nM,–,FC(F)(F)Oc1ccc(CNc2nc(NCC3CC3)cc(-c3ccccn3)n2)cc1,–
60 nM,1 nM,> 52.3 mL/min/kg,FC(F)(F)CNc1nc(NCc2ccc(Cl)cc2)cc(-c2ccccn2)n1,–
0.8 nM,0.5 nM,> 52.3 mL/min/kg,CNc1nc(NCc2ccc(Cl)cc2Cl)cc(-c2ccccn2)n1,–
81 nM,17 nM,> 52.3 mL/min/kg,Cc1nc(NCc2ccc(Cl)cc2)cc(-c2ccccn2)n1,–

# Further lines, the molecule ahead of its results:
Structure (SMILES),EC50 [1],EC50 [2],CLhep predicted [3],further results
CNc1nc(NCc2ccc(Cl)cc2)cc(-c2ccccn2)n1,15 nM,3 nM,–,–
CNc1nc(NCc2ccc(S(C)(=O)=O)cc2)cc(-c2ccccn2)n1,36 nM,185 nM,34.1 mL/min/kg,clearance [11]: 18 mL/min/kg; bioavailability [12]: 45%
O=S(=O)(NC[C@H]1CC[C@H](CNc2cc(-c3ccccn3)nc(NCC3CC3)n2)CC1)c1ccc(F)cc1,–,–,–,Activity [13]: Active
[Cl-].[Cl-].[Zn+2] [ZINC CHLORIDE],–,–,–,EC50 (Protein Gpr39 [6]): 4040 nM; Efficacy [7]: 48%; EC50 [8]: 3600 nM
O=S(=O)(NC[C@H]1CC[C@H](CNc2nc(NC3CC3)cc(-c3ccccn3)n2)CC1)c1cccc(F)c1,–,–,51.2 mL/min/kg,EC50 (Protein Gpr39 [14]): 12 nM; EC50 [15]: 4 nM; solubility [16]: < 5 µM; EC50 [17]: 202 nM
CNc1nc(NCc2ccncc2)cc(-c2ccccn2)n1,87 nM,304 nM,–,–
CNc1nc(NC2(c3ccc(Cl)cc3)CCC2)cc(-c2ccccn2)n1,25 nM,34 nM,> 52.3 mL/min/kg,–
